# Data reported in ChEMBL document CHEMBL1134542, “Experimental precedent for the need to involve the primary hydration layer of DNA in lead drug design” (J Med Chem, 2001).
# What was measured:
# Assay type in all cases: nucleic-acid assay
# Nucleic Acid [1] = assay: Association constant for binding to AATT 28-mer AATT hairpin
# Outline: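 Fluorometric equilibrium titration at 20 °C in 50 mM Tris, 100 mM NaCl, pH 7.5. A fixed 0.7-1.6 nM dye in a silanized quartz cuvette was titrated with excess 28-mer T4-looped AATT hairpin (3.54 μM stock). The rise in fluorescence was fitted to the quadratic binding equation, with dilution taken into account. Above about 4 × 10^9 M^-1, dye concentration was an extra fitting parameter.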
# Nucleic Acid [2] = assay: Kinetically Defined Association Constant for 28-mer AATT hairpin.
# Outline: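 Stopped-flow fluorescence at 20 °C, pH 7.5 (50 mM Tris, 0.1 M NaCl). 2 nM dye was mixed with excess 28-mer AATT hairpin, with excitation at 366 nm and emission through a 418 nm cutoff filter. Inverse time constants from monoexponential traces versus concentration gave kon. koff came from dissociation with excess poly[d(A-5BrU)]. Kkin = kon/koff.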
# Nucleic Acid [3] = assay: Association constant for binding to AATT duplex
# Outline: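 Fluorometric equilibrium titration at 20 °C in 50 mM Tris, 100 mM NaCl, pH 7.5. The fluorescence increase was fitted to the quadratic binding equation, with dilution corrected.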
compound,measurement,setting,value
CN1CCN(c2ccc3[nH]c(-c4ccc5[nH]c(-c6ccc(O)cc6)nc5c4)nc3c2)CC1,Ka,Nucleic Acid [1],5.2e-08 M⁻¹
same,Kkin,Nucleic Acid [2],5.9e-08 M⁻¹
same,Ka,Nucleic Acid [3],4.1e-08 M⁻¹
